Screening data (PubChem)
UHRF1 binding = UHRF1 methylated DNA binding inhibitors, primary screen, counter-screen for MBD2 inhibitor project, biochemical, TR-FRET, human UHRF1, single concentration; E3 ubiquitin-protein ligase UHRF1 (Homo sapiens), Q96T88; AID 687016, 2013; inhibition, % at 4.4 µM; 0.75% of 370,000 active; UHRF1 binding to methylated oligo; in the data active = inhibition above about 21%;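 also: UHRF1 SRA domain binding a hemimethylated CpG hairpin DNA probe; 0% = median of test compound wells and 100% = reference inhibitor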
PRMT1 FP inh = PRMT1 methyltransferase inhibitors, primary screen, biochemical, fluorescence polarization; Protein arginine N-methyltransferase 1 (Homo sapiens), Q99873; recombinant PRMT1, activity-based probe fluorescence polarization; inhibition, % at 2.79 µM; 1.3% of 370,000 active; AID 652257, 2013;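 active = inhibition above about 21% made by adding two undisclosed values, limit read from the data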
Target sequence (Q99873 whole entry, looked up): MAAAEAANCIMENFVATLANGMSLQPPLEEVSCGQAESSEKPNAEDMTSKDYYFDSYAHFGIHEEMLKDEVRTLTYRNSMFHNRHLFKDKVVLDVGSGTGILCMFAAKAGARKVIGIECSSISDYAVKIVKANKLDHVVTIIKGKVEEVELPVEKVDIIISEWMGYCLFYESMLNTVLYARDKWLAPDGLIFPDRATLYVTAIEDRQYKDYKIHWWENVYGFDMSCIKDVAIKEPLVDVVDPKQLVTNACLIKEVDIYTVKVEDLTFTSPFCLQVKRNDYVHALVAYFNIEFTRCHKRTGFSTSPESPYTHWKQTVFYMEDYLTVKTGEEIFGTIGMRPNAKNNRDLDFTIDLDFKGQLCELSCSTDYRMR
MBD2 inh = inhibitors of MBD2 binding to methylated DNA, primary screen, biochemical, TR-FRET, DNA-binding domain, human. Methyl-CpG-binding domain protein 2 (Homo sapiens), Q9UBB5. MBD2 binding to methylated oligonucleotide. inhibition, % at 4.4 µM. 0.31% of 370,000 active; in the data active = inhibition above about 13%
RBBP9 inhibitor = human RBBP9 inhibitors, primary screen, biochemical, fluorescence polarization, FP-Rh probe, HTS; Serine hydrolase RBBP9 (Homo sapiens), O75884; recombinant RBBP9; inhibition, % at 7.94 µM; AID 1515, 2009; 0.2% of 220,000 active;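 active = inhibition above the campaign mean of all tested compounds plus 3 SD, cut at about 14% in these data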;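 also: plate controls were DMSO wells with RBBP9 for no effect and wells lacking RBBP9 protein for full effect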
Target sequence (O75884 whole entry, looked up): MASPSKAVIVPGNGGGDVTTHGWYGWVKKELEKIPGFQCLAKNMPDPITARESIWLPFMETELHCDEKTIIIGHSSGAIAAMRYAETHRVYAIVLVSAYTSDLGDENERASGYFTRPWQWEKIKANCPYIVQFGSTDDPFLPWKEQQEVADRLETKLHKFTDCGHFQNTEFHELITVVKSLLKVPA
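Assay system: recombinant human RBBP9; Reagent: Serine-hydrolase probe FP-Rh, 375 nM pre-mixing; Doses: 7.94 µM single dose, 0.794% DMSO; Incubation: 30 min then 45 min, 25 °C; Detection: fluorescence polarization (mP), excitation 525 nm, emission 598 nm; Evaluation: percent inhibition from mP, scaled between DMSO and no-protein wells.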
LEDGF integ inh = blockers of LEDGF/p75-dependent integrase strand transfer – biochemical, TR-FRET, high throughput, primary screen; HIV-1 integrase (with human LEDGF/p75); 0.64% of 370,000 active; TR-FRET IN-LEDGF/p75 DNA integration, Eu/Cy5; inhibition, % at 3.7 µM;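 active = inhibition above the screen-wide mean plus 3 SD, cut at about 13% in these data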;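 also: signal is the Cy5 over europium emission ratio at 671 and 618 nm; 0% = plate median of compound wells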
ABHD5-PLIN5 inh = ABHD5-PLIN5 interaction inhibitors, primary screen, cell lysate, split luciferase complementation, luminescence; Split G. princeps luciferase complementation, 4 h; inhibition, % at 4 µM; 0.78% of 360,000 active; AID 602281, 2012;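 active = inhibition above the mean inhibition across every tested compound plus 3 SD, cut at about 22% in these data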;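 also: 0% = DMSO only wells and the 100% control is not disclosed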
Active calls of the source: *. A selection: hits, their analogues and other compounds. The true share with any hit is near 3.1%.

Results for C=CCOC(=O)c1cc(-c2ccc(/C=C3\C(=O)NC(=O)C(C#N)=C3C)o2)ccc1Cl ?
UHRF1 binding: 0; PRMT1 FP inh: 25*; MBD2 inh: -2; RBBP9 inhibitor: -1; LEDGF integ inh: 10; ABHD5-PLIN5 inh: -20

How did CC(C)C[C@H]1COc2cc(Br)ccc2S(=O)(=O)N1Cc1cn(Cc2ccc(F)cc2)nn1 do in these assays?
UHRF1 binding: -4; PRMT1 FP inh: 1; MBD2 inh: -6; LEDGF integ inh: 0

What do the screens show for `COC(=O)C1CN(Cc2cn(Cc3ccc(OC)cc3)nn2)CCS(=O)(=O)N1Cc1ccc(OC)cc1` (configuration not stated)?
UHRF1 binding: 7; PRMT1 FP inh: -4; MBD2 inh: -1; LEDGF integ inh: -2

How did CCOc1cc(NCCN2CCOCC2)c([N+](=O)[O-])cc1OCC do in these assays?
UHRF1 binding: 24*; PRMT1 FP inh: 0; MBD2 inh: -22; LEDGF integ inh: 1; ABHD5-PLIN5 inh: 3

Results for O=C1/C(=C/c2cccnc2)SC(=S)N1NS(=O)(=O)c1ccccc1 ?
UHRF1 binding: -4; PRMT1 FP inh: 23*; MBD2 inh: -4; LEDGF integ inh: 3; ABHD5-PLIN5 inh: -17

How did CCn1c(-c2ccccc2)c(C(=O)CCl)c2ccccc21 do in these assays?
UHRF1 binding: -2; PRMT1 FP inh: 1; MBD2 inh: 1; RBBP9 inhibitor: -5; LEDGF integ inh: 0; ABHD5-PLIN5 inh: -2

Results for O=C(NCc1ccccc1Cl)C1CCN(S(=O)(=O)N2CCCC2)CC1 ?
UHRF1 binding: 4; PRMT1 FP inh: 2; MBD2 inh: 3; LEDGF integ inh: -4; ABHD5-PLIN5 inh: -7

How did Cc1ccc(C(=O)N/C(=C/c2ccc(F)cc2)C(=O)NCc2ccncc2)cc1 do in these assays?
UHRF1 binding: 23*; PRMT1 FP inh: 0; MBD2 inh: 3; RBBP9 inhibitor: -1; LEDGF integ inh: 2; ABHD5-PLIN5 inh: 5

Results for C/C(=N\NC(=O)CSc1nnc(-c2ccccc2)n1-c1ccc(C)cc1)c1ccc(-c2ccccc2)cc1 ?
UHRF1 binding: -2; PRMT1 FP inh: -3; MBD2 inh: 5; LEDGF integ inh: 0

How did O=C(CSc1nc2scc(-c3ccco3)c2c(=O)n1-c1ccccc1)NCC1CCCO1 (configuration not stated) do in these assays?
UHRF1 binding: 1; PRMT1 FP inh: 6; MBD2 inh: 2; RBBP9 inhibitor: 1; LEDGF integ inh: 3; ABHD5-PLIN5 inh: 56*

How did CNC(=O)c1cc2cccc(OC)c2oc1=O do in these assays?
UHRF1 binding: -3; PRMT1 FP inh: 0; MBD2 inh: -3; RBBP9 inhibitor: -15; LEDGF integ inh: 1; ABHD5-PLIN5 inh: -2

What do the screens show for `CC[C@H](NC(=O)[C@@H](Cc1ccccc1)NC(=O)[C@H]1O[C@@H](n2cnc3c(=O)[nH]c(N)nc32)[C@H](O)[C@@H]1O)c1ccccc1`?
UHRF1 binding: 0; PRMT1 FP inh: 5; MBD2 inh: -1; LEDGF integ inh: 3

How did Cc1ccc(NCc2nnc(SCC(=O)c3ccccc3)n2Cc2ccco2)c(C)c1 do in these assays?
UHRF1 binding: 12; PRMT1 FP inh: 24*; MBD2 inh: 1; RBBP9 inhibitor: -7; LEDGF integ inh: 12; ABHD5-PLIN5 inh: 18

Results for CCCC[C@H]1C2CC(OC(=O)Nc3cccc(Cl)c3)C(C2)[C@H]2CCCCN21 (some centres not stated) ?
UHRF1 binding: -1; PRMT1 FP inh: -1; MBD2 inh: -4; LEDGF integ inh: -3

How did COCCN(C(=O)CSc1ncn[nH]1)c1c(N)n(Cc2ccccc2)c(=O)[nH]c1=O do in these assays?
UHRF1 binding: 27*; PRMT1 FP inh: -2; MBD2 inh: 4; LEDGF integ inh: 5; ABHD5-PLIN5 inh: 2

How did O=C(NC1CCCCN(Cc2ccc(Cl)cc2)C1=O)c1ccc2ccccc2c1 (configuration not stated) do in these assays?
UHRF1 binding: -2; PRMT1 FP inh: -7; MBD2 inh: -2; LEDGF integ inh: 2

How did COCc1cc(CN2CCCC(C(=O)Nc3ccc(-c4ccco4)cc3)C2)ccc1OC (configuration not stated) do in these assays?
UHRF1 binding: -2; PRMT1 FP inh: 6; MBD2 inh: -7; LEDGF integ inh: 3; ABHD5-PLIN5 inh: 32*

How did O=C(O)c1ccccc1CC(CCc1ccccc1)C(=O)O (configuration not stated) do in these assays?
UHRF1 binding: 21*; PRMT1 FP inh: 1; MBD2 inh: 11; LEDGF integ inh: 5; ABHD5-PLIN5 inh: 1

How did CC1(C)Nc2ccc(O)cc2-c2c1ssc2=S do in these assays?
UHRF1 binding: -7; PRMT1 FP inh: 22*; MBD2 inh: -8; RBBP9 inhibitor: 11; LEDGF integ inh: 6; ABHD5-PLIN5 inh: -19

Results for Cc1ccccc1S(=O)(=O)N1CCCc2nc(-c3ccc(F)cc3)ccc21 ?
UHRF1 binding: -1; PRMT1 FP inh: -3; MBD2 inh: 4; LEDGF integ inh: -1

How did N#C/C(=C\c1ccc(O)cc1)C(=O)N1CCCC1 do in these assays?
UHRF1 binding: 21*; PRMT1 FP inh: 2; MBD2 inh: 8; RBBP9 inhibitor: -8; LEDGF integ inh: -2; ABHD5-PLIN5 inh: -2

What do the screens show for `O=C(/C=C/c1ccc(-c2ccccc2)o1)c1ccccc1`?
UHRF1 binding: 0; PRMT1 FP inh: 25*; MBD2 inh: -2; RBBP9 inhibitor: -8; LEDGF integ inh: -2; ABHD5-PLIN5 inh: 11

Results for CC(C)CCn1nnnc1C(c1ccccc1)N1CCC(C(N)=O)CC1 (configuration not stated) ?
UHRF1 binding: -3; PRMT1 FP inh: -1; MBD2 inh: 2; RBBP9 inhibitor: -3; LEDGF integ inh: 2; ABHD5-PLIN5 inh: 0

What do the screens show for `CNC(=O)CSc1nnc(-c2cc(C)cc(C)c2)o1`?
UHRF1 binding: 67*; PRMT1 FP inh: 4; MBD2 inh: -7; RBBP9 inhibitor: 2; LEDGF integ inh: 0; ABHD5-PLIN5 inh: 7

Results for CCN1CCN(Cc2c(O)ccc3c2O/C(=C\c2ccc(C)cc2)C3=O)CC1 ?
UHRF1 binding: -16; PRMT1 FP inh: 5; MBD2 inh: -2; RBBP9 inhibitor: 6; LEDGF integ inh: -3; ABHD5-PLIN5 inh: -7

How did CC1=C(C(=O)O)N2C(=O)C(NC(=O)c3ccccc3Cl)C2SC1 (configuration not stated) do in these assays?
UHRF1 binding: -3; PRMT1 FP inh: 8; MBD2 inh: 1; LEDGF integ inh: -1; ABHD5-PLIN5 inh: -8

How did Cc1cc(NS(=O)(=O)c2ccc(NC(=O)CSc3nnc(-c4ccc(Cl)cc4)n3Cc3ccco3)cc2)nc(C)n1 do in these assays?
UHRF1 binding: -4; PRMT1 FP inh: 1; MBD2 inh: -8; LEDGF integ inh: 5
